The source of these data is the M2OR odorant receptor database.

Conditions in all cases: stereoisomer not certain
For one experiment, the target named is T1, UniProt Q8VF43.
T1 sequence (whole entry): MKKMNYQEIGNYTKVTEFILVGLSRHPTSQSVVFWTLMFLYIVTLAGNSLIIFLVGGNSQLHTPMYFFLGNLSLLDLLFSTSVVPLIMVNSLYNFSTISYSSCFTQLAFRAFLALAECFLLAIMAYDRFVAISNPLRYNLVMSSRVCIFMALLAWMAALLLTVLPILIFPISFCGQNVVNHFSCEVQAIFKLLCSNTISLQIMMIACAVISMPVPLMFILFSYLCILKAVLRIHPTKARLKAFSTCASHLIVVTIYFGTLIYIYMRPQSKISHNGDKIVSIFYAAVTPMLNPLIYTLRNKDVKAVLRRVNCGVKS
The method in brief:
(§1)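 Transient luciferase assays in mammalian cell lines were common, though methods varied by source. The values come from published papers and their supplementary material, with extra details from the original authors when needed. Responsive refers to a measured signal the original authors judged statistically different from baseline, and non-responsive (inactive) to the remainder.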

The target in the next experiment is T2, UniProt Q8VF52.
T2 sequence (whole entry): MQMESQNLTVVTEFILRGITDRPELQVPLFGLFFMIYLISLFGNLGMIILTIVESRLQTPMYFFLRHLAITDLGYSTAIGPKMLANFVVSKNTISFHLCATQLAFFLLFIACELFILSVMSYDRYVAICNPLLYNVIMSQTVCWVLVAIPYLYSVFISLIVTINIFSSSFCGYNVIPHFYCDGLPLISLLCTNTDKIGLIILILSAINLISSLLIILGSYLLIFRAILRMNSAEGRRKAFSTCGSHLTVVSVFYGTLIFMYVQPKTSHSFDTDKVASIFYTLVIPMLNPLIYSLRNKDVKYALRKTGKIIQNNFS
The method in brief:
as §1

In another experiment the target is T3, UniProt Q8VFM8.
T3 sequence (whole entry): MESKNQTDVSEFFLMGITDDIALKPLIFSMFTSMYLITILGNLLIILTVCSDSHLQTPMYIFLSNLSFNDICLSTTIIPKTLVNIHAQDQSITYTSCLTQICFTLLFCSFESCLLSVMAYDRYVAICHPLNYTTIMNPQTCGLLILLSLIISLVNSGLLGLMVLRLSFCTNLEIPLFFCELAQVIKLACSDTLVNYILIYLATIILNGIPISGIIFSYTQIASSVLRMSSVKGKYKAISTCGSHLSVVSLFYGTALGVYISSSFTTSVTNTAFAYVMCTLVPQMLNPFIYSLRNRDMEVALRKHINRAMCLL
The method in brief: as §1

The target of a further experiment is T4, UniProt Q8VFP5.
T4 sequence (whole entry): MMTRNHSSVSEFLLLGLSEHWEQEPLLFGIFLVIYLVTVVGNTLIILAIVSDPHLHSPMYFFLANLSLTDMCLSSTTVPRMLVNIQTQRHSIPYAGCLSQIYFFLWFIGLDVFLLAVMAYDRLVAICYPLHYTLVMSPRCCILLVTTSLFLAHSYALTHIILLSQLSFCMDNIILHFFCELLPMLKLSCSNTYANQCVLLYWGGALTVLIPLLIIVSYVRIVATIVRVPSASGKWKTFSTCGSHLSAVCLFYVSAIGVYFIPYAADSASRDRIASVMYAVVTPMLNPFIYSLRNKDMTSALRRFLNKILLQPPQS
The essentials: as §1

Another experiment has as its target T5, UniProt Q8VG01.
T5 sequence (whole entry): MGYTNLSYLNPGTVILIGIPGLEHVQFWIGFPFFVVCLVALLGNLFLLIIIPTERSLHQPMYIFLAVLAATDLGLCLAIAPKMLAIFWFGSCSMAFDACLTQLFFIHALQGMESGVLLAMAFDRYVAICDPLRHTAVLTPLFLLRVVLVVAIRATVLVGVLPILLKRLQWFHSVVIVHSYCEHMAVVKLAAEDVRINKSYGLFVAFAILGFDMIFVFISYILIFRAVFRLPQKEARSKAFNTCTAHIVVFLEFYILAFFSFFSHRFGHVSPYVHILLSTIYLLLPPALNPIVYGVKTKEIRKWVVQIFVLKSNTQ
The essentials: as §1

A further experiment deals with T6, UniProt Q8VF24.
T6 sequence (whole entry): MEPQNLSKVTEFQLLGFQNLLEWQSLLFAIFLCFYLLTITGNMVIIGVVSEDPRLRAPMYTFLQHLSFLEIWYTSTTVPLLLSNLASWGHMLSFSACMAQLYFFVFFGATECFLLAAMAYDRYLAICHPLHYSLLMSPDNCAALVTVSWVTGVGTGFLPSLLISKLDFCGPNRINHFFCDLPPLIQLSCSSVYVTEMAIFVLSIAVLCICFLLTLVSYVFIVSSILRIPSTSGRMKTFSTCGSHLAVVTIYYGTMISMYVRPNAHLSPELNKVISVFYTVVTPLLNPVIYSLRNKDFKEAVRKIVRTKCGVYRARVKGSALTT
The essentials: as §1

The target of another experiment is T7, UniProt Q8VF44.
T7 sequence (whole entry): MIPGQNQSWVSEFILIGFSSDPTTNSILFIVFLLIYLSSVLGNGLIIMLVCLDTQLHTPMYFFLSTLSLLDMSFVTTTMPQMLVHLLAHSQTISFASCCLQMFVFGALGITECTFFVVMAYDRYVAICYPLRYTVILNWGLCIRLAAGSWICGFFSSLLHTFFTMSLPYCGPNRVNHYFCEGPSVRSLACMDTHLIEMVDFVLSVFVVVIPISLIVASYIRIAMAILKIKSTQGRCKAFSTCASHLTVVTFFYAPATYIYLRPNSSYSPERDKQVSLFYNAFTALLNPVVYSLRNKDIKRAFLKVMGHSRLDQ
The method in brief: as §1

A further experiment addresses T8, UniProt Q8VFG6.
T8 sequence (whole entry): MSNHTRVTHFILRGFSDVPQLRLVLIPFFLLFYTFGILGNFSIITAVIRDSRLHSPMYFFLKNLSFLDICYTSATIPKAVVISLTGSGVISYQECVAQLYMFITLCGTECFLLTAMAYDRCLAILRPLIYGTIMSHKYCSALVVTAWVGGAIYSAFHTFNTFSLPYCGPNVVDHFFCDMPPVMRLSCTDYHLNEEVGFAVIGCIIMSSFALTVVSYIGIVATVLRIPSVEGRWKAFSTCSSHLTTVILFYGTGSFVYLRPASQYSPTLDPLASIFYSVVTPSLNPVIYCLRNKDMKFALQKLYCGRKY
The essentials: as §1

The next experiment deals with T9, UniProt Q8VFZ6.
T9 sequence (whole entry): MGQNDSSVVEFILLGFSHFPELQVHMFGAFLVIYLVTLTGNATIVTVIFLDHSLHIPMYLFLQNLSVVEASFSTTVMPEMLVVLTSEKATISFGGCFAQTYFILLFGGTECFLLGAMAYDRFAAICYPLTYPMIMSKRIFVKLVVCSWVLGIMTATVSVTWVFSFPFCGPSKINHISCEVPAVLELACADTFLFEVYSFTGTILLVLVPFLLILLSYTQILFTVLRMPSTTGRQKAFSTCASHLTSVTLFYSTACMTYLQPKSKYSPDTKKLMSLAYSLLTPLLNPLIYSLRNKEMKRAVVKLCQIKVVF
The method in brief:
as §1

A further experiment deals with T10, UniProt Q8VG22.
T10 sequence (whole entry): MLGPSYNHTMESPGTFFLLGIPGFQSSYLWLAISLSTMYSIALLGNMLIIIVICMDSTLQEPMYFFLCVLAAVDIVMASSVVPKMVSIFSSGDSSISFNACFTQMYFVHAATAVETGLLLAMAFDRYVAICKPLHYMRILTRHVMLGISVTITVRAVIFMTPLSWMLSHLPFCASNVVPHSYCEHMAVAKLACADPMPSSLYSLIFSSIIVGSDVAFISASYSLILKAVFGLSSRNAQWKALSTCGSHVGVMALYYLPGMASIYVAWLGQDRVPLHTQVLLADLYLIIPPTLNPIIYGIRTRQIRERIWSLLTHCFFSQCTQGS
The method in brief: as §1

A further experiment addresses UniProt Q8VF73. The method in brief: as §1
In a further experiment the target is UniProt Q8VFB8. The essentials:
as §1

In another experiment the target is UniProt Q8VFQ6. The method in brief: as §1

Each structure is given as a SMILES string.
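Further: active if original authors judged signal statistically different from baseline.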

Chain of UniProt Q8VFQ6 (Q8VFQ6 as listed by the source): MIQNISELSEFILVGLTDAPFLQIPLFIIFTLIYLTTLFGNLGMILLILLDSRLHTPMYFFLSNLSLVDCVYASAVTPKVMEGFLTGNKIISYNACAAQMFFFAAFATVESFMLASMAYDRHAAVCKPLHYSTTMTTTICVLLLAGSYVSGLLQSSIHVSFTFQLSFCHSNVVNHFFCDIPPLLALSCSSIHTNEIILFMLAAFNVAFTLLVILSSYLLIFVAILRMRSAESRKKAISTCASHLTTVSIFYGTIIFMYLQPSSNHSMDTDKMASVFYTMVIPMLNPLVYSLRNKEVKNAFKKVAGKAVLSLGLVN
Chain of UniProt Q8VF73 (Q8VF73 as listed by the source): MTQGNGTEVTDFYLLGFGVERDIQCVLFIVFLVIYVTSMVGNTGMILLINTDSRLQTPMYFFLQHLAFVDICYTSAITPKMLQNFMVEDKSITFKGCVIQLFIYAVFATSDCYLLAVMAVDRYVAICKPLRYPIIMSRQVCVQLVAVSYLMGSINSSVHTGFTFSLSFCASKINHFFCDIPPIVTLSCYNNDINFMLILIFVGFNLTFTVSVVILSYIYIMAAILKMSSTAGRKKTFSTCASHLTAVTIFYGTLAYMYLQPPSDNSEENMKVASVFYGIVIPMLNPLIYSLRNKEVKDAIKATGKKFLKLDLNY
Chain of UniProt Q8VFB8 (Q8VFB8 as listed by the source): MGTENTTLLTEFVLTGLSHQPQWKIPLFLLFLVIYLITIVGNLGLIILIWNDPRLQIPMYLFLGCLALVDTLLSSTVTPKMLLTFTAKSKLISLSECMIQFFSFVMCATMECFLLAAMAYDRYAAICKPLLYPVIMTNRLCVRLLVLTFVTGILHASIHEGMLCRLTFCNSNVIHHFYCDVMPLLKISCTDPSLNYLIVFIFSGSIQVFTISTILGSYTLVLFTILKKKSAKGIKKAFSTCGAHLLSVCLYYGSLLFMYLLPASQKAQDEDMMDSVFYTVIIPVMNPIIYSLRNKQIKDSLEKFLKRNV

Consider `C1CCOC1`, for which the “odorant receptor agonist call” value with UniProt Q8VF43, in the experiment with UniProt Q8VF52, in the experiment with UniProt Q8VFM8, with UniProt Q8VFP5 and with UniProt Q8VG01 was “inactive” in each case.

In the case of `CCCCCCOC(C)=O`, the “odorant receptor agonist call” value with UniProt Q8VF24, with UniProt Q8VF43, in the experiment with UniProt Q8VF44, with UniProt Q8VF52, in the experiment with UniProt Q8VFG6 and in the experiment with UniProt Q8VFM8 was “inactive” each time. In addition, the “odorant receptor agonist call” value with UniProt Q8VFP5, with UniProt Q8VFZ6, with UniProt Q8VG01 and in the experiment with UniProt Q8VG22 was “inactive” each time.

Turning to `CCC(C(=O)O)c1ccccc1` (centres undefined), the “odorant receptor agonist call” value with UniProt Q8VF24, with UniProt Q8VF44, with UniProt Q8VF52, with UniProt Q8VFG6, in the experiment with UniProt Q8VFZ6 and with UniProt Q8VG01 was “inactive” throughout. Besides, in the experiment with UniProt Q8VG22, the “odorant receptor agonist call” value was “inactive”.

Regarding `O=C(c1ccccc1)c1ccccc1`, the “odorant receptor agonist call” value with UniProt Q8VF24, with UniProt Q8VF43, in the experiment with UniProt Q8VF52, with UniProt Q8VFG6, in the experiment with UniProt Q8VFM8 and with UniProt Q8VFP5 was “inactive” each time. The “odorant receptor agonist call” value in the experiment with UniProt Q8VFZ6, with UniProt Q8VG01 and with UniProt Q8VG22 was “inactive” in each case. Further, the “odorant receptor agonist call” value with UniProt Q8VF44 was “active”.

Take `C=C(C)C1CCC(C)C(=O)C1` (centres undefined): the “odorant receptor agonist call” value with UniProt Q8VF24, in the experiment with UniProt Q8VF43, in the experiment with UniProt Q8VF44, with UniProt Q8VFG6, with UniProt Q8VFM8 and in the experiment with UniProt Q8VFP5 was “inactive” each time. The “odorant receptor agonist call” value in the experiment with UniProt Q8VFZ6 and with UniProt Q8VG01 was “inactive” throughout. For the same compound, the “odorant receptor agonist call” value with UniProt Q8VF52 and in the experiment with UniProt Q8VG22 was “active” each time.

Regarding `CCCCCO`, the “odorant receptor agonist call” value with UniProt Q8VF24, with UniProt Q8VF44, with UniProt Q8VF52, with UniProt Q8VFG6, in the experiment with UniProt Q8VFZ6 and with UniProt Q8VG01 was “inactive” throughout. For the same compound, the “odorant receptor agonist call” value in the experiment with UniProt Q8VG22 is “active”.

As for `OCCc1ccccc1`, the “odorant receptor agonist call” value with UniProt Q8VF43, with UniProt Q8VF52, with UniProt Q8VFM8, in the experiment with UniProt Q8VFP5 and with UniProt Q8VG01 was “inactive” throughout.

For `CCCCCCCCCC(=O)[O-].[H+]`, the “odorant receptor agonist call” value with UniProt Q8VF24, with UniProt Q8VF43, with UniProt Q8VF44, with UniProt Q8VF52, with UniProt Q8VFG6 and with UniProt Q8VFM8 was “inactive” each time. The “odorant receptor agonist call” value in the experiment with UniProt Q8VFP5, in the experiment with UniProt Q8VFZ6, with UniProt Q8VG01 and in the experiment with UniProt Q8VG22 was “inactive” throughout.

With `CCCCCCC(C)=O`, the “odorant receptor agonist call” value with UniProt Q8VF24, in the experiment with UniProt Q8VF43, in the experiment with UniProt Q8VF44, with UniProt Q8VF52, with UniProt Q8VFG6 and in the experiment with UniProt Q8VFM8 was “inactive” each time. Further, the “odorant receptor agonist call” value with UniProt Q8VFP5, with UniProt Q8VFZ6, in the experiment with UniProt Q8VG01 and in the experiment with UniProt Q8VG22 was “inactive” in each case.

Turning to `O=c1ccc2ccccc2o1`, the “odorant receptor agonist call” value in the experiment with UniProt Q8VF24, with UniProt Q8VFB8, with UniProt Q8VFG6, with UniProt Q8VFQ6, with UniProt Q8VFZ6 and with UniProt Q8VG01 was “inactive” in each case. In addition, the “odorant receptor agonist call” value with UniProt Q8VF44, with UniProt Q8VF52, in the experiment with UniProt Q8VF73 and with UniProt Q8VG22 was “active” each time.

Regarding `CC(C)=CCCC(C)=CCO`, the “odorant receptor agonist call” value with UniProt Q8VF24, with UniProt Q8VF43, in the experiment with UniProt Q8VF44, in the experiment with UniProt Q8VF52, with UniProt Q8VFG6 and in the experiment with UniProt Q8VFM8 was “inactive” throughout. Further, the “odorant receptor agonist call” value with UniProt Q8VFP5, with UniProt Q8VG01 and with UniProt Q8VG22 was “inactive” each time. In addition, in the experiment with UniProt Q8VFZ6, the “odorant receptor agonist call” value is “active”.

Regarding `CC(=O)Oc1ccccc1`, the “odorant receptor agonist call” value with UniProt Q8VF24, with UniProt Q8VF43, with UniProt Q8VF44, in the experiment with UniProt Q8VF52, with UniProt Q8VFG6 and in the experiment with UniProt Q8VFM8 was “inactive” in each case. Further, the “odorant receptor agonist call” value with UniProt Q8VFP5, with UniProt Q8VFZ6 and with UniProt Q8VG01 was “inactive” in each case. The “odorant receptor agonist call” value with UniProt Q8VG22 was “active”.
